Several values for one entry are separate records, joined by “and”; a condition that tells them apart may be missing. Equal values may be shown once. Entries after “also recorded” stand apart in the source; their conditions may differ.
Assays:
[1] = target: T1, cloned rat kappa opioid receptors (Rattus norvegicus, UniProt P34975); assay: cell-based; assay type: cell-based
[2] = target: T1, cloned rat kappa opioid receptors; assay type: biochemical
[3] = target: cloned rat κappa opioid receptors (Rattus norvegicus, UniProt P34975); assay: Adenylyl cyclase assay; assay type: cell-based; conditions: relative to Dyn (1–13)NH2; 50 μM forskolin
How it was run: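 CHO cells stably expressing the receptor were washed twice in F12 medium and labelled for 4 h with 12 μCi [3H]adenine. They were then incubated 40 min at 37 °C with forskolin, peptidase inhibitors (10 μM bestatin, 30 μM captopril, 50 μM l-leucyl-l-leucine) and test compound at 0.1–10,000 nM in 10-fold steps. The reaction was stopped with SDS/cAMP, then perchloric acid. [3H]cAMP was counted by scintillation, with [14C]cAMP used for recovery and crossover correction.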

KOR = conditions: cited from earlier work; for Duration of action in vivo: after a single dose

Sequence of cloned rat κappa opioid receptors (P34975 whole entry): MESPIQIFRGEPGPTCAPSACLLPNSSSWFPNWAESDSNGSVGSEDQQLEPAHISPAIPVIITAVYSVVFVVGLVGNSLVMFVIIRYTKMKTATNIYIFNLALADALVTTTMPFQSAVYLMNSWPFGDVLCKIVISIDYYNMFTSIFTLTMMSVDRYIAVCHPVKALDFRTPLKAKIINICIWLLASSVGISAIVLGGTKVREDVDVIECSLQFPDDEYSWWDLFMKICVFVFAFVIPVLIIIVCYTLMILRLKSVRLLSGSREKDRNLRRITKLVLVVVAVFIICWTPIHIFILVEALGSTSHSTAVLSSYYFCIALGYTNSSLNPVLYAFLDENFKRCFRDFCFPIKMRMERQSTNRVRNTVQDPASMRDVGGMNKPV
T1 sequence (P34975 whole entry): as above

Row | Compound | Efficacy, FMP blue [1] | Efficacy, [35S]GTPγS [2] | Efficacy, adenylyl cyclase [3] | Effect of the compound alone on FMP fluorescence [1] | other results
1 | [N-Methyl-Tyr^1]zyklophin [JVA 3418] | 0.14 ± 0.03 | 0.10 ± 0.10 | 0.58 |  | 
2 | zyklophin-(1–8) [JVA 3413] | 0.22 ± 0.04 | 0.07 ± 0.14 | 0.35 |  | 
3 | [N-Allyl-Tyr^1]zyklophin [JVA 3419] | 0.15 ± 0.04 | 0.07 ± 0.17 | 0.33 |  | 
4 | CC1C2Cc3ccc(O)cc3C1(C)CCN2CC1CC1 (single isomer, unassigned; (+)) [(+)-Cyclazocine, (+)-cyclazocine] |  |  |  | did not affect FMP fluorescence | 
5 | CC(C)[C@@H](CN1CC[C@@](C)(c2cccc(O)c2)[C@@H](C)C1)NC(=O)[C@H]1Cc2ccc(O)cc2CN1 [JDTic] |  |  |  |  | Duration of action in vivo (KOR): lasting weeks after a single dose
6 | CC(C)=CCN1CCC2(C)c3cc(O)ccc3CC1C2C (stereo not drawn) [Pentazocine, pentazocine] |  |  |  |  | Efficacy (relative) [1]: 0.44 ± 0.04; IC50 [1]: 26.6 nM
7 | [N-Benzyl-Tyr^1,Dap(Ac)^8]Dyn A(1–11) amide [JVA 3416] | 0.48 and 0.48 ± 0.10 | 0.26 ± 0.06 | 1.0 |  | 
8 | [N-BenzylTyr^1,cyclo(D-Asp^5,Dap^8]Dyn (1–11) amide [Zyklophin] | 0 | 0 | 0.23 | Neither zyklophin nor nor-BNI alone influenced FMP fluorescence; also recorded: did not elicit a significant reduction in FMP fluorescence | Kb ([1]; read-out: KB from Schild regression, antagonism of U50,488): 564 nM; Duration of antagonism (KOR; after systemic administration): less than 12 h
9 | Oc1ccc2c3c1O[C@H]1c4[nH]c5c(c4C[C@@]4(O)[C@@H](C2)N(CC2CC2)CC[C@]314)C[C@@]1(O)[C@H]2Cc3ccc(O)c4c3[C@@]1(CCN2CC1CC1)[C@H]5O4 [nor-BNI, nor-binaltorphimine] |  |  |  | Neither zyklophin nor nor-BNI alone influenced FMP fluorescence | Duration of action in vivo (KOR): lasting weeks after a single dose
